Data set [1] deals with Mus musculus. The data set is described as follows: Antifibrotic activity in CCL4-induced acute liver damage Balb/c mouse model assessed as decrease in collagen deposition in liver at 30 mg/kg, po qd for 7 days measured after 16 hrs post CCL4 challenge by masson trichome staining based assay. The class given is functional, organism-based. The gist of the method:
(§1)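 Male BalB/C mice given oral 30 mg/kg daily for 7 days, then sc CCl4 (40% in olive oil, 10 ml/kg); sacrificed 16 h later; livers fixed in 10% formaldehyde, paraffin sections stained with H&E or Masson's trichrome, light microscopy, ≥3 sections per liver; n=5, two experiments.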

Data set [2] deals with Mus musculus. Description: Antiinflammatory activity in CCL4-induced acute liver damage Balb/c mouse model assessed as decrease in serum IL-6 levels at 30 mg/kg, po qd for 7 days measured after 16 hrs post CCL4 challenge. The format is functional, organism-based. The gist of the method: (§2)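 BalB/C males dosed orally 30 mg/kg daily for 7 days, then sc CCl4 (40% in olive oil, 10 ml/kg); serum collected 16 h post-CCl4 after CO2 anaesthesia, stored at −70 °C until IL-6, MCP-1 or TGF-β analysis; n=5.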

The subject of data set [3] is Mus musculus. The data set is described as follows: Reduction in Col3a1 mRNA expression level in CCL4-induced acute liver damage in Balb/c mouse at 30 mg/kg, po qd for 7 days measured after 16 hrs post CCL4 challenge by qRT-PCR method. The class given is functional, organism-based. The gist of the method:
(§3)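 Mice given 30 mg/kg orally once daily 7 days before sc CCl4 (40% in olive oil, 10 ml/kg); livers harvested 16 h later, PBS-washed, stored at −70 °C for RNA extraction and transcript quantification; n=5, two independent experiments.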
Background: Quantitative PCR measures a nucleic acid by following its amplification.

Data set [4] concerns Mus musculus. Description: Reduction in MMP10 mRNA expression level in CCL4-induced acute liver damage in Balb/c mouse at 30 mg/kg, po qd for 7 days measured after 16 hrs post CCL4 challenge by qRT-PCR method. The format is functional, organism-based. The gist of the method: as §3
In data set [5] the test system is Mus musculus. The data set is described as follows: Antiinflammatory activity in CCL4-induced acute liver damage Balb/c mouse model assessed as decrease in serum TGF-beta levels at 30 mg/kg, po qd for 7 days measured after 16 hrs post CCL4 challenge. The class given is functional, organism-based. The gist of the method:
as §2

Data set [6] deals with Mus musculus. The data set is described as follows: In vivo inhibition of STAT3 expression level in CCL4-induced acute liver damage in Balb/c mouse assessed as decrease in nuclear STAT3 phosphorylation at 30 mg/kg, po qd for 7 days measured after 16 hrs post CCL4 challenge by hematoxylin staining based immunohistochemistry method. The class given is functional, organism-based. The gist of the method:
(§4)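 Liver sections from mice dosed orally 30 mg/kg daily 7 days then sc CCl4, killed 16 h after; H2O2 block, goat serum/BSA/gelatin blocking 1 h RT, primary antibody (α-SMA, Ki67, PCNA or STAT3) 4 °C overnight, HRP secondary, DAB, hematoxylin counterstain; >30 fields at 400× quantified; n=5.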

Data set [7] has as its system Mus musculus. The data set is described as follows: Reduction in SMAD2 mRNA expression level in liver of CCL4-induced acute liver damage in Balb/c mouse at 30 mg/kg, po qd for 7 days measured after 16 hrs post CCL4 challenge by qRT-PCR method. The format is functional, organism-based. The gist of the method:
as §3

The test system of data set [8] is Mus musculus. The data set is described as follows: Reduction in SMAD3 mRNA expression level in liver of CCL4-induced acute liver damage in Balb/c mouse at 30 mg/kg, po qd for 7 days measured after 16 hrs post CCL4 challenge by qRT-PCR method. The class given is functional, organism-based. The gist of the method: as §3
The test system of data set [9] is Mus musculus. Description: Hepatoprotective activity against CCL4-induced acute liver damage in Balb/c mouse assessed as decrease in hepatic damage at 30 mg/kg, po qd for 7 days measured after 16 hrs post CCL4 challenge by hematoxylin-eosin staining based light microscopy. The format is functional, organism-based. The gist of the method: as §1
Data set [10] deals with T1, Signal transducer and activator of transcription 3 (Homo sapiens, UniProt P40763). The data set is described as follows: Inhibition of IFNgamma-stimulated GFP/FLAG-tagged STAT3 dimerization in human AD293 cells at 10 uM incubated for 6 hrs by Western blot analysis. The class given is cell-based. The gist of the method: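 AD-293 cells co-transfected 48 h with GFP- and FLAG-tagged STAT3 plasmids, then IFN-γ with or without compound for 6 h; 100 μg lysate (RIPA) immunoprecipitated with anti-FLAG and protein G beads; blots probed for GFP and FLAG, chemiluminescent detection.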
T1 sequence (P40763 whole entry): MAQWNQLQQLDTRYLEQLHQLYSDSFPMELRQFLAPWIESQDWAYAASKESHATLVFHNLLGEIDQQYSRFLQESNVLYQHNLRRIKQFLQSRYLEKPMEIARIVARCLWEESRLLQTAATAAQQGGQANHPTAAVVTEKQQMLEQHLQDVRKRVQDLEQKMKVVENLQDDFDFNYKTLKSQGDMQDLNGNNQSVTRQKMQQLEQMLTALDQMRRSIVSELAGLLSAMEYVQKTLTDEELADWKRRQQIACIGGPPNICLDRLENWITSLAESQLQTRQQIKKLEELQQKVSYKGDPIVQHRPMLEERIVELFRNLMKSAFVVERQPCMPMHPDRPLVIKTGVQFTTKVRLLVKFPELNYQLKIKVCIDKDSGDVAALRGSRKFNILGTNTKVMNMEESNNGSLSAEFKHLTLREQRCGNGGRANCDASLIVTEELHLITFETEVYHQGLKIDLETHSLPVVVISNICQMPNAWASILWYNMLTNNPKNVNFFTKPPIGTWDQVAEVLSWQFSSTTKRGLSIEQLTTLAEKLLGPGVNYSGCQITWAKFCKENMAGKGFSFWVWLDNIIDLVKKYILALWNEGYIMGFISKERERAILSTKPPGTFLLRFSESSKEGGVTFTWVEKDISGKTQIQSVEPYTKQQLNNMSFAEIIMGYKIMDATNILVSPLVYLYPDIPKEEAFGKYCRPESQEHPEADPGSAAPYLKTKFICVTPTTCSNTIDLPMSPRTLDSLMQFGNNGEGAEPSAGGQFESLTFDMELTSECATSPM
Background: In western blotting, separated proteins are transferred to a membrane and probed.

In data set [11] the test system is Mus musculus. Description: Reduction in MMP13 mRNA expression level in CCL4-induced acute liver damage in Balb/c mouse at 30 mg/kg, po qd for 7 days measured after 16 hrs post CCL4 challenge by qRT-PCR method. The class given is functional, organism-based. The gist of the method:
as §3

The subject of a further data set is HeLa. Description: Cytotoxicity against human HeLa cells. The class given is cell-based. The gist of the method:
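AD-293 or HeLa cells grown in high-glucose DMEM with 10% FBS and 1% penicillin-streptomycin; compound exposure 24 h; cytotoxicity reported as CC10.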

In data set [12] the test system is Mus musculus. The data set is described as follows: Antiinflammatory activity in CCL4-induced acute liver damage Balb/c mouse model assessed as decrease in serum MCP-1 levels at 30 mg/kg, po qd for 7 days measured after 16 hrs post CCL4 challenge. The class given is functional, organism-based. The gist of the method: as §2
In data set [13] the test system is Mus musculus. Description: Reduction in serum ALT level in CCL4-induced acute liver damage in Balb/c mouse at 30 mg/kg, po qd for 7 days measured after 16 hrs post CCL4 challenge […]. The class given is functional, organism-based.
For data set [14], the target named is T1, Signal transducer and activator of transcription 3. Description: Inhibition of […] activation in human HeLa cells incubated […] for 16 hrs followed by compound addition measured after 4 hrs by luciferase reporter gene assay. The class given is cell-based. The gist of the method:
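NF-κB pathway in AD-293 or HeLa cells stimulated with 50 ng/mL TNF-α; compound treatment 4 h; luciferase activity read from cell extracts; EC50 derived.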
Background: A reporter such as luciferase makes a cellular process visible.

The target is the same in data set [15]. Description: Inhibition of DNA binding activity of STAT3 in human AD293 cells up to 40 uM. The class given is cell-based. The gist of the method: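 STAT3 DNA binding measured with TransAM STAT family ELISA kit per manufacturer; competition control with threefold free oligo; mean ± SD of three separate experiments.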
Data set [16] deals with Mus musculus. Description: Hepatoprotective activity against CCL4-induced acute liver damage in Balb/c mouse assessed as decrease in number of necrotic cells at 30 mg/kg, po qd for 7 days measured after 16 hrs post CCL4 challenge by hematoxylin-eosin staining based light microscopy. The class given is functional, organism-based. The gist of the method:
as §1

For data set [17], the target named is T1, Signal transducer and activator of transcription 3. The data set is described as follows: Inhibition of IFNgamma-stimulated STAT3 activation in human AD293 cells incubated with IFNgamma for 16 hrs followed by compound addition measured after 24 hrs by luciferase reporter gene assay. The format is cell-based. The gist of the method:
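AD-293 or HeLa cells in DMEM/10% FBS stimulated with 20 pg/mL IFN-γ; compound treatment 24 h; luciferase activity measured in cell extracts; EC50 derived.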

The test system of data set [18] is Mus musculus. The data set is described as follows: Hepatoprotective activity against CCL4-induced acute liver damage in Balb/c mouse assessed as increase in number of PCNA positive cells at 30 mg/kg, po qd for 7 days measured after 16 hrs post CCL4 challenge by hematoxylin staining based immunohistochemistry method. The class given is functional, organism-based. The gist of the method: as §4

Data set [19] deals with T1, Signal transducer and activator of transcription 3. The data set is described as follows: Inhibition of […] activation in human AD293 cells incubated […] for 16 hrs followed by compound addition measured after 4 hrs by luciferase reporter gene assay. The class given is cell-based.

Active and inactive are the calls of the source. No cut-off for these calls is given here. Some results are limits rather than exact numbers.

For orientation: EC50 means the concentration at which the effect is half-maximal. For `CC(C)(C)[Si](C)(C)O[C@@H]1COC(=O)/C1=C/C[C@@H]1[C@]2(CC[C@H]3[C@@]1(C)CCC(=O)[C@@]3(C)CO)CO2`, the result in the data set with Mus musculus [1], with Mus musculus [2], in the data set with Mus musculus [4], in the data set on Mus musculus [5], with Mus musculus [9] and in the data set on Mus musculus [11] was Active. The result with Mus musculus [12], in the data set with Mus musculus [16] and with Mus musculus [18] was Active. Moreover, the outcome with Mus musculus [3], in the data set with Mus musculus [7], in the data set with Mus musculus [8] and with Mus musculus [13] was inactive. Moreover, the inhibition result (with Mus musculus [6]; in data set [10]) was “Active” each time. The compound also had a CC10 with HeLa greater than 10 µM. Besides, the figures for the half-maximal effective concentration (EC50) in data set [14], in data set [17] and in data set [19] were greater than 10 µM, 5.99 µM and greater than 10 µM, respectively. In addition, the inhibition entry in data set [15] is “inactive”.
